Data published in ChEMBL document CHEMBL1221308, “Synthesis and biological evaluation of new jasplakinolide (jaspamide) analogs” (Bioorg Med Chem Lett, 2010).

Tested on: CA46
Assay: Growth inhibition of human CA46 cells […] after 24 hrs
Type: functional, cell-based
Outline: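 Human CA46 Burkitt lymphoma cells treated for 24 h; growth read as cell number, IC50 derived from that count.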

Structure (SMILES)	IC50 (Homo sapiens, CA46, 24 h) [nM]	IC50 (ca46) [nM]
COc1ccc([C@H]2CC(=O)O[C@@H](C)C[C@@H](C)/C=C(\C)CCC(=O)NCC(=O)N(C)[C@H](Cc3c(Br)[nH]c4ccccc34)C(=O)N2)cc1	300	–
COc1ccc([C@H]2CC(=O)O[C@@H](C)C[C@@H](C)/C=C(\C)CCC(=O)N[C@@H](C)C(=O)N(C)[C@H](Cc3c[nH]c4ccccc34)C(=O)N2)cc1	200	–
C/C1=C\[C@H](C)C[C@H](C)OC(=O)C[C@H](c2ccccc2)NC(=O)[C@@H](Cc2c(Br)[nH]c3ccccc23)N(C)C(=O)[C@H](C)NC(=O)CC1	200	–
COc1ccc([C@H]2CC(=O)NC(C)C[C@@H](C)/C=C(\C)CCC(=O)N[C@@H](C)C(=O)N(C)[C@H](Cc3c(Br)[nH]c4ccccc34)C(=O)N2)cc1 (stereo in doubt)	–	750
COc1ccc([C@H]2CC(=O)O[C@@H](C)C[C@@H](C)/C=C(\C)C[C@@H](C)C(=O)N[C@@H](C)C(=O)N(C)[C@H](Cc3c(Br)[nH]c4ccccc34)C(=O)N2)cc1	20	–
COc1ccc([C@H]2CC(=O)NC(C)C[C@@H](C)/C=C(\C)CCC(=O)N[C@@H](C)C(=O)N(C)[C@H](Cc3c(Br)[nH]c4ccccc34)C(=O)N2)cc1 (single isomer, unassigned; diastereomer 2)	–	3000
COc1ccc([C@H]2CC(=O)O[C@@H](C)C[C@@H](C)/C=C(\C)CCC(=O)N[C@@H](C)C(=O)N[C@H](Cc3c(Br)[nH]c4ccccc34)C(=O)N2)cc1	3000	–
